What all share (type): functional
The species entered for experiment [1] is Homo sapiens. The experiment in a line: Ability of 0.5 mM to reduce affinity of hemoglobin for oxygen is assessed from 50% partial pressure of oxygen in membrane free hemoglobin solution. The method in brief:
(§1)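 Membrane-free hemoglobin: erythrocytes washed five times in 0.15 M NaCl, lysed in 5 volumes of water, filtered through paper and then down to 0.22 µm. Compound dissolved in 0.1 M HEPES, pH 7.4, hemoglobin added to a final 12.5 ± 0.5 µM, incubated 30 min at 37 °C. P50 taken from the O2-dissociation curve. Initial screen at 1 mM in duplicate.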

For experiment [2], the species on record is Homo sapiens. Nature of the experiment: Ability of 1 mM to reduce affinity of hemoglobin for oxygen is assessed from 50% partial pressure of oxygen in membrane free hemoglobin solution. The method in brief:
as §1

Experiment [3] has as its target Hemoglobin HbA (Homo sapiens) (UniProt P69905+P68871). The experiment in a line: Ratio of effect of compound on affinity of hemoglobin for oxygen to that of control. In outline:
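Mean P50 with compound divided by mean P50 of the respective controls. P50 measured from O2-dissociation curves at 37 °C after 30 min in 0.1 M HEPES, pH 7.4, with hemoglobin at 12.5 ± 0.5 µM, in intact red cells or membrane-free hemoglobin.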

Experiment [4] is filed under the species Homo sapiens. Nature of the experiment: Ability of 0.5 mm to reduce affinity of hemoglobin for oxygen is assessed from 50% partial pressure of oxygen in intact red cells. In outline:
(§2)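 Intact red cells: 30-µL aliquots of fresh heparinized normal whole blood added to 5 mL of compound diluted in 0.1 M HEPES, pH 7.4; final hemoglobin 12.5 ± 0.5 µM by spectrophotometry. Equilibrated 30 min at 37 °C, then oxygenated in the instrument chamber. P50 (mmHg PO2 at 50% deoxygenation) read from the O2-dissociation curve. Initial screen at 1 mM in duplicate.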

The species entered for experiment [5] is Homo sapiens. The experiment in a line: Ability of 1 mm to reduce affinity of hemoglobin for oxygen is assessed from 50% partial pressure of oxygen in intact red cells. The method in brief:
as §2

Experiment [6] is filed under the species Homo sapiens. The experiment in a line: Ability of 0.1 mM to reduce affinity of hemoglobin for oxygen is assessed from 50% partial pressure of oxygen in intact red cells. The method in brief: as §2
For experiment [7], the species on record is Homo sapiens. Nature of the experiment: Ability of 0.05 mM to reduce affinity of hemoglobin for oxygen is assessed from 50% partial pressure of oxygen in membrane free hemoglobin solution. The method in brief:
as §1

The species entered for experiment [8] is Homo sapiens. Nature of the experiment: Ability of 0.05 mM to reduce affinity of hemoglobin for oxygen is assessed from 50% partial pressure of oxygen in intact red cells. The method in brief: as §2
The species entered for experiment [9] is Homo sapiens. The experiment in a line: Ability of 0.2 mM to reduce affinity of hemoglobin for oxygen is assessed from 50% partial pressure of oxygen in membrane free hemoglobin solution. The method in brief:
as §1

The species named for experiment [10] is Homo sapiens. Nature of the experiment: Ability of 0.1 mM to reduce affinity of hemoglobin for oxygen is assessed from 50% partial pressure of oxygen in membrane free hemoglobin solution. In outline:
as §1

For experiment [11], the species on record is Homo sapiens. Nature of the experiment: Ability of 0.2 mM to reduce affinity of hemoglobin for oxygen is assessed from 50% partial pressure of oxygen in intact red cells. The method in brief:
as §2

The structures appear in SMILES notation.

Sequence of Hemoglobin HbA (Homo sapiens) (P68871 2-147 partner limits assumed): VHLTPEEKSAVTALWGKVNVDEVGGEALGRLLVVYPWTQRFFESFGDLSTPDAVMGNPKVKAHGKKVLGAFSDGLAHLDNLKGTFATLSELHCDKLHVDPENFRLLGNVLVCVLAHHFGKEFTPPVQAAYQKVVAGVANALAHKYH
Sequence of Hemoglobin HbA (Homo sapiens) (P69905 2-142 limits assumed): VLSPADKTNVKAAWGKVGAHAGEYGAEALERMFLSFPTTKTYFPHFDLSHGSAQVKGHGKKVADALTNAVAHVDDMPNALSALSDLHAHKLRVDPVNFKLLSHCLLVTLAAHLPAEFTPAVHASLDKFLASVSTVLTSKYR

Regarding `CC(C)(Oc1ccc(NC(=O)Nc2ccc([N+](=O)[O-])cc2)cc1)C(=O)O`, the P50 in experiment [1] is 13 mmHg; in experiment [2], 19 mmHg; in experiment [4] it was 21 mmHg; in experiment [5] it was 26.5 mmHg. The Ratio in [3] is 2.79 [middle of 4 runs].

In the case of `CC(C)(Oc1ccc(NC(=O)Nc2cc(Cl)c(Cl)c(Cl)c2)cc1)C(=O)O`, the P50 in experiment [6] amounted to 35 mmHg; in [7] it was 16.2 mmHg; in experiment [8], 27.5 mmHg; in experiment [9], 57.2 mmHg; in experiment [10], 28.5 mmHg; in [11] it was 60 mmHg.

The values are drawn from ChEMBL document CHEMBL1124654, “Synthesis and investigation of effects of 2-[4- [[(arylamino)carbonyl]amino]phenoxy]-2-methylpropionic acids on the affinity of hemoglobin for oxygen: structure-activity relationships” (1989).
